Reference: ChEMBL document CHEMBL2163200, “Synthesis, biological evaluation, and structure-activity relationships of novel substituted N-phenyl ureidobenzenesulfonate derivatives blocking cell cycle progression in S-phase and inducing DNA double-strand breaks” (J Med Chem, 2012)
Activity calls are given as the source filed them. The rule behind the calls is not given here.

Columns and labels:
Jurkat [1] = test: Cell cycle arrest in human Jurkat E6-1 cells assessed as accumulation at G0/G1 phase at 40 uM after 24 hrs by FACS flow cytometry; format: functional
How it was run: (§1)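 Jurkat E6 cells cultured in RPMI 1640 with 10% FBS at 37 °C, 5% CO2. Compounds serially diluted in medium, starting 50% above the M21 IC50. 4.0 × 10^5 cells were exposed for 24 h. Cells were washed with PBS, chicken red blood cells added as internal standard, and fixed in ice-cold EtOH. After 1 h on ice in PBS with 1 μg/mL DAPI, phase distribution was read by flow cytometry. DMSO-treated cells served as control.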

Jurkat [2] = test: Cell cycle arrest in human Jurkat E6-1 cells assessed as accumulation at S phase at 40 uM after 24 hrs by FACS flow cytometry; format: functional
How it was run: (§2)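 Jurkat E6 T-lymphoblasts in RPMI 1640 with 10% FBS, 37 °C, 5% CO2. […] Chicken red blood cells were added as internal standard. Cells were fixed in ice-cold EtOH and stained with 1 μg/mL DAPI on ice for 1 h before flow cytometry of phase distribution. Vehicle control was 0.5% DMSO.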

Jurkat [3] = test: Cell cycle arrest in human Jurkat E6-1 cells assessed as accumulation at G2/M phase at 40 uM after 24 hrs by FACS flow cytometry; format: functional
How it was run: (§3)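 Jurkat E6 cells grown in RPMI 1640 with 10% FBS at 37 °C, 5% CO2. Compounds were serially diluted in medium starting 50% above the M21 IC50. 4.0 × 10^5 cells were exposed for 24 h, then washed and spiked with chicken red blood cells as internal standard. Cells were fixed in ice-cold ethanol, stained with 1 μg/mL DAPI on ice for 1 h, and phase distribution was read by flow cytometry. The control was 0.5% DMSO.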

M21 [4] = test: Induction of DNA damage response in human M21 cells assessed as phosphorylation of H2AX into gammaH2AX at IC50 after 24 hrs by DAPI staining-based immunofluorescence assay; format: functional, cell-based
How it was run: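 M21 cells (1 × 10^5) on fibronectin-coated coverslips, grown 24 h, then exposed to agent for 24 h at 37 °C; 0.5% DMSO control. Fixed with 3.7% formaldehyde and permeabilized with 0.1% saponin/3% BSA. Probed with mouse anti-H2AX pS139 antibody for 2 h at room temperature. Nuclei counterstained with DAPI; nuclear γH2AX foci viewed by epifluorescence microscopy.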

HT-29 = test: Cytotoxicity against human HT-29 cells after 48 hrs by SRB assay; format: functional, cell-based; conditions: HT-29, 48 h
How it was run: (§4)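 NCI sulforhodamine B protocol. Cells were grown in high-glucose DMEM with 5% FBS and seeded per well at 4 × 10^3 (HT-29), 3.5 × 10^3 (M21) or 3 × 10^3 (MCF-7), then allowed 24 h to attach. Serial dilutions from 200 μM to 780 nM final were applied in DMSO <0.5% for 48 h. Cells were fixed with cold TCA (10% final) and stained with SRB, with absorbance read at 530–568 nm. Growth inhibition was computed against day-0 plates, giving the 50% inhibitory concentration. At least two experiments in triplicate, CV <10%.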

M21 [5] = test: Cytotoxicity against human M21 cells after 48 hrs by SRB assay; format: functional, cell-based; conditions: M21, 48 h; how it was run: as §4
MCF7 = test: Cytotoxicity against human MCF7 cells after 48 hrs by SRB assay; format: functional, cell-based; conditions: MCF7, 48 h; how it was run: as §4
Jurkat [6] = test: Cell cycle arrest in human Jurkat E6-1 cells assessed as accumulation at S phase at 15 uM after 24 hrs by FACS flow cytometry; format: functional; how it was run: as §3
Jurkat [7] = test: Cell cycle arrest in human Jurkat E6-1 cells assessed as accumulation at G2/M phase at 15 uM after 24 hrs by FACS flow cytometry; format: functional; how it was run: as §1
HT-1080 = test: Antitumor activity against human HT1080 cells xenografted in chicken chorioallantoic membrane assessed as inhibition of tumor growth at 30 ug per egg, iv administered on day 11 measured on day 17 by CAM assay; format: functional
How it was run: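 HT-1080 fibrosarcoma cells (3.5 × 105/egg) were applied onto freshly exposed CAM of fertilized chicken eggs. On day 11, drug from a DMSO stock was diluted in Cremophor EL/99% ethanol/PBS (1/1/14 v/v) and 100 μL was injected into a vein under the CAM. Groups of 10–12 eggs were kept to day 17, embryos were euthanized at 4 °C for ≥4 h, and tumor wet weight was recorded.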

[8] = Toxicity in fertilized chicken embryo assessed as mortality rate at 30 ug per egg, iv administered on day 11 measured on day 17 by CAM assay; format: organism-based, Gallus gallus; conditions: in vivo, read-out: Activity
How it was run: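 Fertilized chicken eggs grafted on the CAM with HT-1080 cells (3.5 × 105/egg) received a 100 μL intravenous injection under the CAM on day 11. The drug was diluted in Cremophor EL/99% ethanol/PBS (1/1/14 v/v). Groups held 10–12 eggs and were incubated until day 17, when dead embryos and signs of toxicity were counted per group.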

Jurkat [9] = test: Cell cycle arrest in human Jurkat E6-1 cells assessed as accumulation at G0/G1 phase at 15 uM after 24 hrs by FACS flow cytometry; format: functional; how it was run: as §1
Jurkat [10] = test: Cell cycle arrest in human Jurkat E6-1 cells assessed as accumulation at S phase at 31 uM after 24 hrs by FACS flow cytometry; format: functional; how it was run: as §2
Jurkat [11] = test: Cell cycle arrest in human Jurkat E6-1 cells assessed as accumulation at G2/M phase at 31 uM after 24 hrs by FACS flow cytometry; format: functional; how it was run: as §3
Jurkat [12] = test: Cell cycle arrest in human Jurkat E6-1 cells assessed as accumulation at G0/G1 phase at 31 uM after 24 hrs by FACS flow cytometry; format: functional; how it was run: as §1
Jurkat [13] = test: Cell cycle arrest in human Jurkat E6-1 cells assessed as accumulation at S phase at 25 uM after 24 hrs by FACS flow cytometry; format: functional; how it was run: as §3
Jurkat [14] = test: Cell cycle arrest in human Jurkat E6-1 cells assessed as accumulation at G2/M phase at 25 uM after 24 hrs by FACS flow cytometry; format: functional; how it was run: as §3
Jurkat [15] = test: Cell cycle arrest in human Jurkat E6-1 cells assessed as accumulation at G0/G1 phase at 25 uM after 24 hrs by FACS flow cytometry; format: functional; how it was run: as §1
Jurkat [16] = test: Cell cycle arrest in human Jurkat E6-1 cells assessed as accumulation at G0/G1 phase at 22 uM after 24 hrs by FACS flow cytometry; format: functional; how it was run: as §1
Jurkat [17] = test: Cell cycle arrest in human Jurkat E6-1 cells assessed as accumulation at S phase at 22 uM after 24 hrs by FACS flow cytometry; format: functional; how it was run: as §3
Jurkat [18] = test: Cell cycle arrest in human Jurkat E6-1 cells assessed as accumulation at G2/M phase at 22 uM after 24 hrs by FACS flow cytometry; format: functional; how it was run: as §3
Jurkat [19] = test: Cell cycle arrest in human Jurkat E6-1 cells assessed as accumulation at G0/G1 phase at 12 uM after 24 hrs by FACS flow cytometry; format: functional; how it was run: as §1
Jurkat [20] = test: Cell cycle arrest in human Jurkat E6-1 cells assessed as accumulation at S phase at 12 uM after 24 hrs by FACS flow cytometry; format: functional; how it was run: as §3
Jurkat [21] = test: Cell cycle arrest in human Jurkat E6-1 cells assessed as accumulation at G2/M phase at 12 uM after 24 hrs by FACS flow cytometry; format: functional; how it was run: as §1
Jurkat [22] = test: Cell cycle arrest in human Jurkat E6-1 cells assessed as accumulation at S phase at 16 uM after 24 hrs by FACS flow cytometry; format: functional; how it was run: as §3
Jurkat [23] = test: Cell cycle arrest in human Jurkat E6-1 cells assessed as accumulation at G2/M phase at 16 uM after 24 hrs by FACS flow cytometry; format: functional; how it was run: as §1
Jurkat [24] = test: Cell cycle arrest in human Jurkat E6-1 cells assessed as accumulation at G0/G1 phase at 16 uM after 24 hrs by FACS flow cytometry; format: functional; how it was run: as §1
Jurkat [25] = test: Cell cycle arrest in human Jurkat E6-1 cells assessed as accumulation at S phase at 48 uM after 24 hrs by FACS flow cytometry; format: functional; how it was run: as §2
Jurkat [26] = test: Cell cycle arrest in human Jurkat E6-1 cells assessed as accumulation at G2/M phase at 48 uM after 24 hrs by FACS flow cytometry; format: functional; how it was run: as §3
Jurkat [27] = test: Cell cycle arrest in human Jurkat E6-1 cells assessed as accumulation at G0/G1 phase at 48 uM after 24 hrs by FACS flow cytometry; format: functional; how it was run: as §1

Compound: CCNC(=O)Nc1cccc(S(=O)(=O)Oc2ccccc2C)c1
- Activity (Jurkat [1]): 25%
- Activity (Jurkat [2]): 60%
- Activity (Jurkat [3]): 15%
- Activity (M21 [4]): Active
- IC50 (HT-29): 44 µM
- IC50 (M21 [5]): 51 µM
- IC50 (MCF7): 55 µM

Compound: CCc1ccccc1OS(=O)(=O)c1ccc(NC(=O)NCCCCl)cc1
- Activity (Jurkat [6]): 63%
- Activity (Jurkat [7]): 11%
- Activity (M21 [4]): Active
- TGI (HT-1080): 68%
- mortality at 6 days [8]: 0%
- IC50 (M21 [5]): 15 µM
- Activity (Jurkat [9]): 26%

Compound: O=C(NCCCCl)Nc1ccc(S(=O)(=O)Oc2ccc(O)cc2)cc1
- Activity (Jurkat [10]): 65%
- Activity (Jurkat [11]): 12%
- Activity (M21 [4]): Active
- IC50 (HT-29): 50 µM
- IC50 (M21 [5]): 47 µM
- IC50 (MCF7): 51 µM
- Activity (Jurkat [12]): 23%

Compound: Cc1ccccc1NS(=O)(=O)c1cccc(NC(=O)NCCCCl)c1
- Activity (Jurkat [13]): 38%
- Activity (Jurkat [14]): 17%
- IC50 (HT-29): 42 µM
- IC50 (M21 [5]): 60 µM
- IC50 (MCF7): 52 µM
- Activity (Jurkat [15]): 45%

Compound: CCCc1ccccc1NS(=O)(=O)c1ccc(NC(=O)NCCCCl)cc1
- Activity (Jurkat [16]): 36%
- Activity (Jurkat [17]): 41%
- Activity (Jurkat [18]): 23%
- IC50 (HT-29): 26 µM
- IC50 (M21 [5]): 38 µM
- IC50 (MCF7): 35 µM

Compound: CCNC(=O)Nc1cccc(S(=O)(=O)Oc2ccccc2CC)c1
- Activity (Jurkat [19]): 26%
- Activity (Jurkat [20]): 63%
- Activity (Jurkat [21]): 11%
- Activity (M21 [4]): Active
- IC50 (HT-29): 33 µM
- IC50 (M21 [5]): 30 µM

Compound: CCc1ccccc1NS(=O)(=O)c1ccc(NC(=O)NCCCl)cc1
- Activity (Jurkat [22]): 43%
- Activity (Jurkat [23]): 16%
- Activity (Jurkat [24]): 41%
- IC50 (HT-29): 40 µM
- IC50 (M21 [5]): 68 µM
- IC50 (MCF7): 33 µM

Compound: Cc1ccccc1NS(=O)(=O)c1ccc(NC(=O)NCCCl)cc1
- Activity (Jurkat [25]): 35%
- Activity (Jurkat [26]): 20%
- IC50 (HT-29): 55 µM
- IC50 (M21 [5]): 63 µM
- Activity (Jurkat [27]): 45%
